Experimental data as given in ChEMBL document CHEMBL1649420, “Identifying chelators for metalloprotein inhibitors using a fragment-based approach” (J Med Chem, 2011).

Experiments:
[1] = biological target: T1, Interstitial collagenase (Homo sapiens) (UniProt P03956); conditions: at 1 mM;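 further: recombinant human enzyme, with inhibition measured after 30 min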
T1 sequence (whole entry): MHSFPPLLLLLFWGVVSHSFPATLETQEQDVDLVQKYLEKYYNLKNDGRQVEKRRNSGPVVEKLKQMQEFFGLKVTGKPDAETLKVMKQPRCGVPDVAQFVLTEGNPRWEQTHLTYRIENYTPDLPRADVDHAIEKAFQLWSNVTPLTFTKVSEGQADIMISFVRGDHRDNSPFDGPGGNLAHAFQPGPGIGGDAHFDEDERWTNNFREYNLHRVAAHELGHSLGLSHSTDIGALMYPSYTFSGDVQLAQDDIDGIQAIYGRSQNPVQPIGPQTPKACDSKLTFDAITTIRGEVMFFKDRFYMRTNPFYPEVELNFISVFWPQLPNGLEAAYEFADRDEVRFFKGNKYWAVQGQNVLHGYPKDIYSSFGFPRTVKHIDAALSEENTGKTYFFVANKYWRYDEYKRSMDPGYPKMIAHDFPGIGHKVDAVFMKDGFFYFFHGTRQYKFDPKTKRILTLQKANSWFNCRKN

[2] = biological target: Matrix metalloproteinase-9 (Homo sapiens) (UniProt P14780); conditions: at 1 mM;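 further: recombinant human MMP9, activity read after 30 min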
Sequence of Matrix metalloproteinase-9 (Homo sapiens) (P14780 whole entry): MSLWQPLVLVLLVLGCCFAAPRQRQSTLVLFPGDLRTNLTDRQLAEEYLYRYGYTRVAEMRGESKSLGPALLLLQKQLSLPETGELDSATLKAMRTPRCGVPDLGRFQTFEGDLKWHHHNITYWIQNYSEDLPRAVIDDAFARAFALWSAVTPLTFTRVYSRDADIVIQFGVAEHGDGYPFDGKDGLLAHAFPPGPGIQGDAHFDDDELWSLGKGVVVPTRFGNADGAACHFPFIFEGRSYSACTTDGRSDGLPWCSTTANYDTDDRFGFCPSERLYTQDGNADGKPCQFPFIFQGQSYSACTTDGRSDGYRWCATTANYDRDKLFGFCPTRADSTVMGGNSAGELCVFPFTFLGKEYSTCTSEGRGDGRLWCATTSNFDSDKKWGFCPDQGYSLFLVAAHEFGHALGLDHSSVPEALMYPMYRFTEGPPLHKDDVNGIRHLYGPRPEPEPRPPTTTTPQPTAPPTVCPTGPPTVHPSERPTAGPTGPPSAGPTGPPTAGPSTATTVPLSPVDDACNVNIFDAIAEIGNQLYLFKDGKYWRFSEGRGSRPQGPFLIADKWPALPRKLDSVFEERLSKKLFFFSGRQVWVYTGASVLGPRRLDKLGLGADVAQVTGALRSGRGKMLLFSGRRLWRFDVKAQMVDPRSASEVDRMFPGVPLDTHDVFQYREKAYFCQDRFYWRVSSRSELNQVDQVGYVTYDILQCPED

[3] = biological target: T2, 72 kDa type IV collagenase (Homo sapiens, UniProt P08253); conditions: at 1 mM
Target sequence in this assay (P08253 110-660 limits assumed): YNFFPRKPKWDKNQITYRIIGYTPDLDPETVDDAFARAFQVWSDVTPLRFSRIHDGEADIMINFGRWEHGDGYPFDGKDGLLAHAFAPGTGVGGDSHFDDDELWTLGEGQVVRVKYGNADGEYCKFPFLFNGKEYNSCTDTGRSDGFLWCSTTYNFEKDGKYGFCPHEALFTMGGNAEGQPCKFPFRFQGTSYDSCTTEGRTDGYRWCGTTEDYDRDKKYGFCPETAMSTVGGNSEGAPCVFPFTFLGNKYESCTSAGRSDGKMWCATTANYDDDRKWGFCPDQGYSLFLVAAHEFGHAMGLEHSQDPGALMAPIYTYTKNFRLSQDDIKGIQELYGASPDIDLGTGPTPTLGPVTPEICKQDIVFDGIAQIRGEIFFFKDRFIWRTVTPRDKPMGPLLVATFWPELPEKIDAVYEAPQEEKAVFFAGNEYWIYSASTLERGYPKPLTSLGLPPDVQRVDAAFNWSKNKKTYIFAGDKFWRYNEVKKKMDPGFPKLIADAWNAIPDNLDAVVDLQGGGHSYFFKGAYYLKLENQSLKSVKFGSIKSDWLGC

[4] = biological target: Neutrophil collagenase (Homo sapiens) (UniProt P22894); conditions: at 1 mM;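 further: recombinant human MMP8 enzyme, percent inhibition read after 30 min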
Sequence of Neutrophil collagenase (Homo sapiens) (P22894 101-467 limits assumed): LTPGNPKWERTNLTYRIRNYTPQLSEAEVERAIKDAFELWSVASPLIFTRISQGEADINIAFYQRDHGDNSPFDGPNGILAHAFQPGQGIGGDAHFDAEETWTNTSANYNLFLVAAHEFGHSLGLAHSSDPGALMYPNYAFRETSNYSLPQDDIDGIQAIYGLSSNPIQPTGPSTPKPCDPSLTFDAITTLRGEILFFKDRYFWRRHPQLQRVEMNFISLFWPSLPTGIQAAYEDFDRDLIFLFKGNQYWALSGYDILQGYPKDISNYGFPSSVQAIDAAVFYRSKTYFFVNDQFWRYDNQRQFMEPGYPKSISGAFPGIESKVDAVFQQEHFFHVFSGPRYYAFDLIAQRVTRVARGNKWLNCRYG

[5] = biological target: T3, Lethal factor (Bacillus anthracis) (UniProt P15917); conditions: at 1 mM
T3 sequence (whole entry): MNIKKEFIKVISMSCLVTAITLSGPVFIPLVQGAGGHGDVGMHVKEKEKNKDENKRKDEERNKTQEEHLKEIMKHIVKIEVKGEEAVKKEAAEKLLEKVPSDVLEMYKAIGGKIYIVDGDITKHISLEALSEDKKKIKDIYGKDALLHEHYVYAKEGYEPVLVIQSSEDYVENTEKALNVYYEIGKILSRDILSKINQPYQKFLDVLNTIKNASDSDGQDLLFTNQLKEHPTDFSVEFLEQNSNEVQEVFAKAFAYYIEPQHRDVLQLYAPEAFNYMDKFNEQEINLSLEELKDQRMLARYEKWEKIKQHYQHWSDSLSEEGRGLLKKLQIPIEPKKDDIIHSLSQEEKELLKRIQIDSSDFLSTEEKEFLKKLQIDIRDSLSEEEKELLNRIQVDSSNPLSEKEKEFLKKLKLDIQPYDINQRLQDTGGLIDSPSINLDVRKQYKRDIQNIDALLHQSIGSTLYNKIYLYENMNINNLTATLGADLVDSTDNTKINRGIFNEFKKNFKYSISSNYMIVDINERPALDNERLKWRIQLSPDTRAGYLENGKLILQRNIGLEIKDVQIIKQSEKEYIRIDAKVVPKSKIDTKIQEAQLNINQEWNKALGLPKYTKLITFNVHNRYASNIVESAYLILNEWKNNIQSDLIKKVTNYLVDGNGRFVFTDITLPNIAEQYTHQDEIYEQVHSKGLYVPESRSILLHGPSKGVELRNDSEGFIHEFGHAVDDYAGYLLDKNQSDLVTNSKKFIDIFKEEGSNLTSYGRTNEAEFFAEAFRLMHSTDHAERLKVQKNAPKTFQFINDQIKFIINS

[6] = biological target: T4, Tyrosinase (Agaricus bisporus, UniProt O42713); experiment: Inhibition of mushroom tyrosinase after 10 mins
T4 sequence (O42713 whole entry): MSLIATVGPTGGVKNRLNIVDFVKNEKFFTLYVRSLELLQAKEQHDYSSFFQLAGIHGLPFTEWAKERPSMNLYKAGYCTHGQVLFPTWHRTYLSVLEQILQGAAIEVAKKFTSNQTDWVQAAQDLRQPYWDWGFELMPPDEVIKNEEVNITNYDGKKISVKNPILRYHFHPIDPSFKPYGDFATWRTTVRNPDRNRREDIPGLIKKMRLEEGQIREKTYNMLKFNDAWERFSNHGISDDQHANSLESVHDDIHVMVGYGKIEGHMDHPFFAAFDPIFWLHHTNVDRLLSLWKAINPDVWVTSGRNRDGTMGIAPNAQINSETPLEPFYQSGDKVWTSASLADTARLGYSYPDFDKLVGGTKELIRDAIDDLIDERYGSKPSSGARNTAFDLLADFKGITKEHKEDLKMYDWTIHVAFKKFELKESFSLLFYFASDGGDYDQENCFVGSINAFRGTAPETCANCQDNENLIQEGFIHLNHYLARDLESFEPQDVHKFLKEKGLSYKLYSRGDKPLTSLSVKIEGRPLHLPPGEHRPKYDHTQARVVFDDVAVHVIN

[7] = biological target: T5, Tyrosinase (Agaricus bisporus) (UniProt O42713); conditions: at 1 mM
T5 sequence (whole entry): T4 sequence (O42713 whole entry)

[8] = biological target: T6, Polyunsaturated fatty acid 5-lipoxygenase (Homo sapiens) (UniProt P09917); experiment: Inhibition of human recombinant 5-lipoxygenase at 1 mM after 10 mins by fluorescence assay
T6 sequence (whole entry): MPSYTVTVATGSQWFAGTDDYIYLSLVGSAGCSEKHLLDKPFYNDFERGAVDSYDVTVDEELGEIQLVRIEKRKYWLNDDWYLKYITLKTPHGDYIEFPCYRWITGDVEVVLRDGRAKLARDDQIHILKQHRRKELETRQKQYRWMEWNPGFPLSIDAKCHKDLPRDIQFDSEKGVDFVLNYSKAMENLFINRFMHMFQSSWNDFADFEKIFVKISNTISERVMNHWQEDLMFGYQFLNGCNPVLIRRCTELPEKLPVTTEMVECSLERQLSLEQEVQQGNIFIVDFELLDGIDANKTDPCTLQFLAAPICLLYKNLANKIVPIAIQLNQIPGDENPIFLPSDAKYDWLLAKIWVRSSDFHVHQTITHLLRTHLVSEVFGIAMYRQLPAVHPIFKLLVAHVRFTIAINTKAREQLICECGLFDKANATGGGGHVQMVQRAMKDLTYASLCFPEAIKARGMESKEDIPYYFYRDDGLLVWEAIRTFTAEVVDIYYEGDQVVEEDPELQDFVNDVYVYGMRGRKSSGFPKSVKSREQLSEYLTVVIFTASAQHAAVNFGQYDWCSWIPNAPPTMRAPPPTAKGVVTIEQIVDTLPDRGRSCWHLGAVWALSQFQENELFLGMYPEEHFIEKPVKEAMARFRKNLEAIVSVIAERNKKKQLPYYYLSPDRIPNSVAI

[9] = biological target: Stromelysin-1 (Homo sapiens) (UniProt P08254); conditions: at 1 mM;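 further: recombinant enzyme, inhibition read after a 30 min incubation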
Sequence of Stromelysin-1 (Homo sapiens) (P08254 100-477 limits assumed): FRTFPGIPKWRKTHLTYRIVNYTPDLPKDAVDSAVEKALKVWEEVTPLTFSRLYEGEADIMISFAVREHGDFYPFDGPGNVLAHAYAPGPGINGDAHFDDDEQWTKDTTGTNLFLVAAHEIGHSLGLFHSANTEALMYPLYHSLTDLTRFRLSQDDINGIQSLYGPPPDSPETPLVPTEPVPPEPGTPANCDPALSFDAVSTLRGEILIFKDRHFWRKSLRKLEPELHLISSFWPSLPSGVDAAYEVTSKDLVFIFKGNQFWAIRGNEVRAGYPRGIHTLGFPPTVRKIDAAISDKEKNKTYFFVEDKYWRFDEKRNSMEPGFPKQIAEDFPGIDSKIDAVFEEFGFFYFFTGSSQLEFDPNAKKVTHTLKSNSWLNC

[10] = biological target: T7, Polyunsaturated fatty acid 5-lipoxygenase (Homo sapiens, UniProt P09917); experiment: Inhibition of human recombinant 5-lipoxygenase after 10 mins by fluorescence assay
T7 sequence (P09917 whole entry): T6 sequence (whole entry)

[11] = biological target: T2, 72 kDa type IV collagenase; experiment: Inhibition of human recombinant MMP2 at 25 uM after 30 mins
How it was run: (§1)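 Enzyme (1.16 U) preincubated 30 min at 37 °C with fragment in 50 mM HEPES, 10 mM CaCl2, 0.05% Brij-35, pH 7.5. Fluorogenic Mca peptide substrate (4 μM final) then added. Rate of fluorescence increase compared with no-inhibitor control (100%). Single-point 25 μM final for the 8-hydroxyquinoline sublibrary. IC50 fitted to dose-response curves from serial dilutions of DMSO stocks.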
Target sequence in this assay (P08253 110-660 limits assumed): as the sequence (P08253 110-660 limits assumed) above

[12] = biological target: T2, 72 kDa type IV collagenase; experiment: Inhibition of human recombinant MMP2 after 30 mins
How it was run: as §1
Target sequence in this assay (P08253 whole entry): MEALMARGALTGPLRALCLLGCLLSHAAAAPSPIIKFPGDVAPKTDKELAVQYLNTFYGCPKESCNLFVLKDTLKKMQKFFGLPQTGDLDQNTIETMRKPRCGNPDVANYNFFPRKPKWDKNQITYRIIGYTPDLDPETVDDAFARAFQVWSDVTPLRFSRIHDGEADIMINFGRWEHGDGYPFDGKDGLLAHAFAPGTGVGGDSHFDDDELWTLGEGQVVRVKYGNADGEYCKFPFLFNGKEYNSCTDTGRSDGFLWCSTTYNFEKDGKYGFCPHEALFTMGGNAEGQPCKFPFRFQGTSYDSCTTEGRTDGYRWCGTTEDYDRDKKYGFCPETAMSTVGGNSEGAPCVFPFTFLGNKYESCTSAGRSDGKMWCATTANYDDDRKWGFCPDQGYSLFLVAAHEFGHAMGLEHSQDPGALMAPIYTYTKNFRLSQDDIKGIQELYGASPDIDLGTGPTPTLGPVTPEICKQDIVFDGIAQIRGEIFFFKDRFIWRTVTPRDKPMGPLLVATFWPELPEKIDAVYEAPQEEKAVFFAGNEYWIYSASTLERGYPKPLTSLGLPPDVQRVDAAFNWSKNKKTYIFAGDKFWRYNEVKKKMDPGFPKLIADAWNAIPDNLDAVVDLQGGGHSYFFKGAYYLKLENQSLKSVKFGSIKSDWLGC

[13] = biological target: T8, Nitric oxide synthase, inducible (Mus musculus) (UniProt P29477); conditions: at 1 mM;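 further: recombinant enzyme, activity read out colorimetrically after 40 min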
T8 sequence (whole entry): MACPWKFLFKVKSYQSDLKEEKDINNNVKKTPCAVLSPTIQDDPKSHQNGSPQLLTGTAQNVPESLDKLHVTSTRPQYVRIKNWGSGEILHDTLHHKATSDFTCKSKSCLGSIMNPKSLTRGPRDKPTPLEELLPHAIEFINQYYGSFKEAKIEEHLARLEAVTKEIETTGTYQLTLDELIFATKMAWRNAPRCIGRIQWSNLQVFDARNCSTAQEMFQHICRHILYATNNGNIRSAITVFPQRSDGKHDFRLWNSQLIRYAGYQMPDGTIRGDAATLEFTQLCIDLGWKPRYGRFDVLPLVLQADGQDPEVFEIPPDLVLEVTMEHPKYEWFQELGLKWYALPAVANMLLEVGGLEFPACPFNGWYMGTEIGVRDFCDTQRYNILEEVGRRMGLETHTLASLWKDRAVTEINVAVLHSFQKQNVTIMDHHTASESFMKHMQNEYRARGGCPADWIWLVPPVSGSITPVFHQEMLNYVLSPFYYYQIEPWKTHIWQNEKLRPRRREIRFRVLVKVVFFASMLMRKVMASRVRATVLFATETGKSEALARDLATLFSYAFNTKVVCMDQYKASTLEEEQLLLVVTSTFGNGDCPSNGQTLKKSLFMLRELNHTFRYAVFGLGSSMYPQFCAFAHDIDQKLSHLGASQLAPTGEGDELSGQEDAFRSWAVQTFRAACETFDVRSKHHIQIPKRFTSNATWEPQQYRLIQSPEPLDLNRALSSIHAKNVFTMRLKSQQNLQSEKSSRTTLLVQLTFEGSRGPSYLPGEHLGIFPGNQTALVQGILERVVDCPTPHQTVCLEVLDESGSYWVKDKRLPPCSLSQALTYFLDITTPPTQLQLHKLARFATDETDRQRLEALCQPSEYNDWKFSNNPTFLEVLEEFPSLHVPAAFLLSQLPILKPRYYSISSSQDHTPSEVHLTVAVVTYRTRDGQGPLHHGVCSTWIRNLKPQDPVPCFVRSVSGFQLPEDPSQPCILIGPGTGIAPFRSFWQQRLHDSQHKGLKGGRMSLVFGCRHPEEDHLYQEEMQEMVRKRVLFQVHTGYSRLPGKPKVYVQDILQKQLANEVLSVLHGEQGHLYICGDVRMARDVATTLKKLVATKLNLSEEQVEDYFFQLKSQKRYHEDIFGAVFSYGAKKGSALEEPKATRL

[14] = biological target: T9, Lethal factor (Bacillus anthracis, UniProt P15917); experiment: Inhibition of recombinant anthrax lethal factor after 30 mins by fluorescence assay
T9 sequence (P15917 whole entry): T3 sequence (whole entry)

Row | Compound | inhibition [1] [%] | inhibition [2] [%] | inhibition [3] [%] | inhibition [4] [%] | inhibition [5] [%] | inhibition [8] [%] | inhibition [9] [%] | inhibition [11] [%] | IC50 [12] [µM] | also measured
1 | Cc1occc(=S)c1O | 98 | 100 | 100 | 101 | 96 | 91 | 98 |  |  | IC50 [6]: 3.8 µM; inhibition [7]: 102%; IC50 [10]: 11 µM
2 | O=S(=O)(Nc1ccc(O)c2ncccc12)c1ccc(F)cc1 |  |  |  |  |  |  |  | > 65 | 7.2 | 
3 | O=C(O)c1cc(O)ccc1O [GENTISIC ACID] | 13 | 40 | 0 | 1 |  | 86 | -3 |  |  | inhibition [13]: 24%; inhibition [7]: 96%; IC50 [10]: 75 µM
4 | CC(=O)NO [ACETOHYDROXAMIC ACID] | 10 |  | 4 | 5 | 25 |  | 5 |  | 15000 | inhibition [13]: 4%; inhibition [7]: -2%
5 | Oc1coccc1=S | 99 | 100 | 100 | 102 | 101 | 94 | 98 |  | 76 | IC50 [14]: 204 µM; inhibition [7]: 97%
6 | O=S(=O)(Nc1ccc(O)c2ncccc12)c1ccccc1 |  |  |  |  |  |  |  | > 65 | 8.8 | 
7 | O=S(=O)(Nc1ccc(O)c2ncccc12)c1cccs1 |  |  |  |  |  |  |  | > 65 | 8.4 | 
8 | O=S(=O)(Nc1ccc2cccnc2c1O)c1ccc(-c2ccccc2)cc1 |  |  |  |  |  |  |  | > 65 | 3.9 | 
9 | Nc1cccc(C(=O)O)c1O | 69 | 59 | 70 | 67 | 90 | 72 | 72 |  | 389 | inhibition [13]: 18%
10 | O=S(=O)(Nc1ccc2cccnc2c1O)c1ccc(F)cc1 |  |  |  |  |  |  |  | > 65 | 3 | 
11 | O=C(O)c1cccc(=O)[nH]1 |  |  |  |  |  |  |  |  |  | IC50 [6]: 159 µM
12 | O=S(=O)(Nc1ccc2cccnc2c1O)c1cccs1 |  |  |  |  |  |  |  | > 65 | 4.3 | 
13 | O=S(=O)(Nc1ccc2cccnc2c1O)c1ccccc1 |  |  |  |  |  |  |  | > 65 | 5.6 | 
14 | O=S(=O)(Nc1ccc(O)c2ncccc12)c1ccc(-c2ccccc2)cc1 |  |  |  |  |  |  |  | > 65 | 10.8 | 
15 | Oc1cccc2cccnc12 [OXYQUINOLINE] | 77 | 78 | 94 | 92 | 56 | 61 | 83 |  | 130 | inhibition [13]: 8%
